Data on two substances can be found in article PMC4083110 (Molecular & Cellular Proteomics : MCP, 2014).

“Also recorded” adds a separate entry of the source.

The target in one experiment is T1, RASA1 SH2 domains (Homo sapiens, UniProt P20936).
T1 sequence (P20936 181-441 limits assumed): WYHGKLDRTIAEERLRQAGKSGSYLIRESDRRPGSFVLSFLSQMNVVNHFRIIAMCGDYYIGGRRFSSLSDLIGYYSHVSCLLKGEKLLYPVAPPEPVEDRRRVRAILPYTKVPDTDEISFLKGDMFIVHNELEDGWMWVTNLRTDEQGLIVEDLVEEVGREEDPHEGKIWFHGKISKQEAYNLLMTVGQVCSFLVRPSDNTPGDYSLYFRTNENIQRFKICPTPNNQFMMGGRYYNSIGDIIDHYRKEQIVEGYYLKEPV
The experiment is described as follows: FP saturation binding, construct not stated. The note with it: result in words. An outline of the steps:
(§1)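 Multi-SH2 genes were used as tandem proteins that kept the linker residues. Automated high-throughput FP saturation binding was run against 178 synthetic phosphopeptides from RTK, GAB1 and androgen receptor tyrosine sites. Millipolarization readings were fitted to P_obs = Pmax·[Protein]/(K_D+[Protein]) by least squares regression to give K_D.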

A further experiment deals with T2, PLCG2 SH2 domains (Homo sapiens, UniProt P16885).
T2 sequence (P16885 532-735 limits assumed): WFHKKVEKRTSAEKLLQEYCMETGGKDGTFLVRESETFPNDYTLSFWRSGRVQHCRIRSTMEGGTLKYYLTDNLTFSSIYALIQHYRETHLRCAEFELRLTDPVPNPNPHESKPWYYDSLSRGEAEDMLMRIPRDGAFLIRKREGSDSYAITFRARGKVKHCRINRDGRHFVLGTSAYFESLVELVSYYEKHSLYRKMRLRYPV
In words: FP saturation binding, construct not stated. The note with it: result in words. The gist of the method:
as §1

The next experiment deals with SRC SH2 domain (Homo sapiens, UniProt P12931). In words: FP saturation binding. The note with it: result in words. An outline of the steps:
as §1

The test system of experiment [1] is PIK3R-derived SH2 domains. In words: FP saturation binding, domain family. The arrangement: species or system human. The note with it: FP, result in words. The gist of the method:
as §1

For the next experiment, the target named is T3, PLCG1 SH2 domains (Homo sapiens, UniProt P19174).
T3 sequence (P19174 550-756 limits assumed): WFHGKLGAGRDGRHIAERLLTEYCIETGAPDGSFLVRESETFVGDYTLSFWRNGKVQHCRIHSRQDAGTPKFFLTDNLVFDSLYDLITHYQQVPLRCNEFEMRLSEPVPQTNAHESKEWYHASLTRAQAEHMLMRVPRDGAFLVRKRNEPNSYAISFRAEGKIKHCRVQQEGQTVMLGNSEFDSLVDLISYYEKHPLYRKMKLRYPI
The experiment is described as follows: FP saturation binding, construct not stated. The note with it: result in words. An outline of the steps: as §1

For experiment [2], the target named is PLCG1 (NC tandem domain), PLCG1.NC (Homo sapiens, UniProt P19174). In words: FP saturation binding. The note with it: result in words. The gist of the method:
as §1

Experiment [3] deals with 93 SH2 domains and 2 phosphotyrosine binding (PTB) domains. In words: High throughput FP, whole domain panel. Also noted: species or system human. The note with it: result in words. An outline of the steps:
as §1

The subject of experiment [4] is c-Src family kinase SH2 domains. The experiment is described as follows: FP saturation binding, domain family. Also noted: species or system human. The note with it: result in words. The gist of the method: as §1
Experiment [5] addresses PIK3R3 (C-terminal domain), PIK3R3.C (Homo sapiens, UniProt Q92569). In words: FP saturation binding. The note with it: result in words. The gist of the method: as §1

With QSRDXYNFPLALd [AR Tyr(P)-362], the “recruitment of RASA1 SH2 domains” value at RASA1 SH2 domains was “interacted”. Besides, the “recruitment of PLCG2 SH2 domains” value at PLCG2 SH2 domains was “recruitment sites”. Moreover, at SRC SH2 domain, the “interaction with SRC SH2 domain” value was “interacted”. The “recruitment of PIK3R (PI3KR) SH2 domains” value in experiment [1] is listed as “interacted; also recorded: relatively high affinity”. Further, at PLCG1 SH2 domains, the “recruitment of PLCG1 SH2 domains” value is given as “interacted; also recorded: recruitment sites”.
Consider YSGPXGDMRLETd [AR Tyr(P)-534], for which the “recruitment of PLCG1 (NC tandem domain)” value in experiment [2] is recorded as “did recruit”. The “recruitment across the SH2 domain panel” value in experiment [3] is given as “interacted with few SH2 domains”. Besides, the “recruitment of c-Src family kinase SH2 domains” value in experiment [4] is on record as “did not recruit”. The “recruitment of PIK3R3 (C-terminal domain)” value in experiment [5] was “did recruit”.
